The record followed here is ChEMBL document CHEMBL4825663 (J Med Chem, 2021).

SMILES strings stand for the structures.

A short description of series [1]: Cmax in Sprague-Dawley rat at 20 mg/kg, po measured upto 24 hrs by LC-MS/MS analysis. Type of series: ADME, organism-based. On the set-up: route oral, dose 20 mg/kg, time <=24. The note with it: in vivo.
The test system of series [2] is MDA-MB-231. The series is described as follows: Antitumor activity against human MDA-MB-231 cells xenografted in athymic nude mouse assessed as reduction in median number of days for tumor to reach two tumor mass doubling at 12 mg/kg, iv administered every other day for 4 doses and monitored for 70 to 82 days (reference value: 13.1 day). Type of series: functional. As to conditions: time 70-82 day. (In general: A xenograft is tissue or cells of one species grown in another, often human tumour cells in immunodeficient mice.)

The nature of series [3]: Ratio of drug concentration in BALB/c mouse liver to plasma at 20 mg/kg, po measured upto 24 hrs in presence of 10 mg/kg encequidar by LC-MS/MS analysis. In kind it is ADME, organism-based.
Series [4] is described as follows: AUClast in Sprague-Dawley rat at 6 mg/kg, iv measured upto 24 hrs by LC-MS/MS analysis. Type of series: ADME, organism-based. More on the design: route intravenous, dose 6 mg/kg, time <=24. The note with it: in vivo.
Series [5] concerns NCI-H460. The series can be described thus: Antitumor activity against human NCI-H460 cells xenografted in athymic nude mouse assessed as median tumor growth delay at 18 mg/kg, iv administered every other day for 4 doses and monitored for 48 days. In kind it is functional. As to conditions: time 48 day; call rule not given here. The method in brief:
(§1)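 Female athymic NCr-nu mice carried subcutaneous NCI-H460 xenografts. […] Tumor weights and body weights were followed for 48 days after implantation. Read-out was median tumor growth delay.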

A short description of series [6]: Clearance in Sprague-Dawley rat at 6 mg/kg, iv measured upto 24 hrs by LC-MS/MS analysis. Type of series: ADME, organism-based. As to conditions: in vivo.
Series [7] can be described thus: Half life in Sprague-Dawley rat at 20 mg/kg, po measured upto 24 hrs by LC-MS/MS analysis. As to conditions: in vivo.
Series [8] is described as follows: Tmax in Sprague-Dawley rat at 6 mg/kg, iv measured upto 24 hrs by LC-MS/MS analysis. Type of series: ADME, organism-based. As to conditions: in vivo.
Series [9] in a line: Ratio of drug concentration in BALB/c mouse large intestine to plasma at 20 mg/kg, po measured upto 24 hrs in presence of 10 mg/kg encequidar by LC-MS/MS analysis. In kind it is ADME, organism-based.
Series [10] in a line: Drug distribution in Sprague-Dawley rat intestine at 20 mg/kg, po measured upto 168 hrs in presence of 10 mg/kg encequidar by LC-MS/MS analysis. As to conditions: in vivo. In kind it is ADME, organism-based.
Series [11] deals with MDA-MB-231. The series can be described thus: Antitumor activity against human MDA-MB-231 cells xenografted in athymic nude mouse assessed as reduction in median number of days for tumor to reach two tumor mass doubling at 18 mg/kg, iv administered every other day for 4 doses and monitored for 70 to 82 days (reference value: 13.1 day). Type of series: functional. As to conditions: time 70-82 day.

Series [12] is described as follows: Drug distribution in BALB/c mouse intestine at 20 mg/kg, po measured upto 24 hrs in presence of 10 mg/kg encequidar by LC-MS/MS analysis. Type of series: ADME, organism-based. The note with it: in vivo.
Series [13] is described as follows: in vivo. The note with it: Sprague-Dawley, rat, po, 20 mg/kg.
In series [14] the test system is MDA-MB-231. The series is described as follows: Antitumor activity against human MDA-MB-231 cells xenografted in athymic nude mouse assessed as reduction in median number of days for tumor to reach two tumor mass doubling at 40 mg/kg, po administered every other day for 4 doses in presence of 16 mg/kg encequidar and monitored for 70 to 82 days (reference value: 13.1 day). Type of series: functional. As to conditions: time 70-82 day.

Series [15] can be described thus: Drug distribution in Sprague-Dawley rat kidney at 20 mg/kg, po measured upto 168 hrs in presence of 10 mg/kg encequidar by LC-MS/MS analysis. Type of series: ADME, organism-based. The note with it: in vivo.
Series [16] is described as follows: Oral bioavailability in Sprague-Dawley rat at 20 mg/kg measured upto 24 hrs by LC-MS/MS analysis. The note with it: in vivo. Type of series: ADME, organism-based.
Series [17] can be described thus: Half life in Sprague-Dawley rat at 6 mg/kg, iv measured upto 24 hrs by LC-MS/MS analysis. As to conditions: in vivo.
The test system of series [18] is NCI-H460. The series can be described thus: Antitumor activity against human NCI-H460 cells xenografted in athymic nude mouse assessed as median tumor growth delay at 30 mg/kg, po administered every other day for 4 doses in presence of 12 mg/kg encequidar and monitored for 48 days. Type of series: functional. As to conditions: time 48 day. The method in brief:
as §1

Series [19] can be described thus: AUClast in Sprague-Dawley rat at 20 mg/kg, po measured upto 24 hrs in presence of 10 mg/kg encequidar by LC-MS/MS analysis. In kind it is ADME, organism-based. The note with it: in vivo. More on the design: route oral, dose 20 mg/kg, time <=24.
Series [20] is described as follows: Drug excretion in dog bile at 6 mg/kg, po in presence of 3 mg/kg encequidar. Type of series: ADME, organism-based, Canis lupus familiaris. As to conditions: in vivo.
A short description of series [21]: Drug distribution in Sprague-Dawley rat spinal cord. The note with it: in vivo. In kind it is ADME, tissue-based.
Series [22] can be described thus: Toxicity in Beagle dog at 200 mg/kg, po administered as repeated dose and measured upto 13 weeks. Type of series: organism-based, Canis lupus familiaris. The note with it: in vivo, 2184 h.
The nature of series [23]: Cmax in Beagle dog at 10 mg/kg, po measured upto 48 hrs by LC-MS/MS analysis. The note with it: in vivo.
For series [24], the target named is T1, Multidrug and toxin extrusion protein 2 (Homo sapiens, UniProt Q86VL8).
T1 sequence (Q86VL8 whole entry): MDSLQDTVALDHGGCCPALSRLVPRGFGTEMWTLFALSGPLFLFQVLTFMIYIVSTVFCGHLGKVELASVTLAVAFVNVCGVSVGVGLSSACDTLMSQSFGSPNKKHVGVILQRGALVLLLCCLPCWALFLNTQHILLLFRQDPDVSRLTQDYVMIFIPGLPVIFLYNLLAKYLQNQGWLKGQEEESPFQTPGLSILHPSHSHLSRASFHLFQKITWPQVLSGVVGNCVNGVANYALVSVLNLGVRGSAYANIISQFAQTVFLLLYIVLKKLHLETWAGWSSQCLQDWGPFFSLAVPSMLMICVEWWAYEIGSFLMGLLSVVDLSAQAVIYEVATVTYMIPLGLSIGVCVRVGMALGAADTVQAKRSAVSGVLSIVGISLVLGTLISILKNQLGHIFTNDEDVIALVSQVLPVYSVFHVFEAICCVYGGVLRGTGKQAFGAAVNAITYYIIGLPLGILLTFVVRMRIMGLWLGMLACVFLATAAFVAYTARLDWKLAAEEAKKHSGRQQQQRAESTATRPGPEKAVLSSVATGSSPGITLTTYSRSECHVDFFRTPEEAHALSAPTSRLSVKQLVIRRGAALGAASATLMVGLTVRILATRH
The series is described as follows: Inhibition of human MATE2K assessed as reduction in intracellular probe substrate accumulation upto 100 uM by microplate scintillation counter analysis relative to control. In kind it is cell-based. The method in brief:
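Cellular uptake-inhibition assays used Chinese hamster ovary, HEK293 or MDCKII cells stably expressing the respective human SLC transporter, run alongside the corresponding control cells. Inhibitor was tested at concentrations up to 100 μM.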

Series [25] is described as follows: Apparent permeability from apical to basolateral side in MDCK-II cells after 120 mins by LC-MS/MS analysis. In kind it is ADME, cell-based, Canis lupus familiaris. As to conditions: dog.
The nature of series [26]: Oral bioavailability in Beagle dog at 10 mg/kg measured upto 48 hrs by LC-MS/MS analysis. Type of series: ADME, organism-based, Canis lupus familiaris. As to conditions: in vivo. The method in brief:
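Plasma pharmacokinetics in male Sprague-Dawley rats and male Beagle dogs (n = 3 per species), each given a single dose by IV at 3 mg/kg and by PO at 10 mg/kg. Cmax, Tmax, T1/2 and AUClast were derived for each route. F (%) was calculated from the PO and IV AUClast.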

Series [27] is described as follows: Tmax in Sprague-Dawley rat at 10 mg/kg, po measured upto 48 hrs by LC-MS/MS analysis. The note with it: in vivo.
Series [28] is described as follows: Toxicity in Sprague-Dawley rat at 2000 mg/kg, po administered as single dose and measured upto 13 weeks. In kind it is organism-based. As to conditions: in vivo, 2184 h.

Broadly, the Cmax is the peak of the concentration-time curve. The Kp is the ratio of the level in a tissue or fluid to that in plasma or blood. As a reminder, the AUC(0-t) is the area under the concentration-time curve up to a stated or last time point. The clearance is the volume of plasma or blood freed of the substance per unit of time. One may read the half-life as the time in which the quantity being followed falls by half. Higher therefore signals slow loss. The term Tmax denotes the time from dosing to the highest level. As a reminder, the bioavailability is dose-corrected exposure relative to a reference, in per cent. Low values mean little systemic uptake, high ones much systemic uptake. What is called Papp A→B is the apparent permeability from the apical to the basolateral side of a cell layer.

On to `CC(=O)O[C@H]1C(=O)[C@@]2(C)[C@H]([C@H](OC(=O)c3ccccc3)[C@]3(O)C[C@H](OC(=O)[C@H](O)[C@@H](NC(=O)c4ccccc4)c4ccccc4)C(C)=C1C3(C)C)[C@]1(OC(C)=O)CO[C@@H]1C[C@@H]2O` [PACLITAXEL], for which the peak level in series [1] (Cmax) was 127 ng/mL. In addition, the Time in series [2] is 26.1 days; in series [5], 8.5 days; in series [11], over 69 days; in series [14], over 69 days; in series [18], 9.9 days. Also, the Kp at 24 h in series [3] and in series [9] was over 1 each time. The AUC(0-t) at 24 h in series [4] is 2730 ng·h/mL; in series [19] it was 3760 ng·h/mL. Further, in [6], the clearance is 35 mL/min. Moreover, the half-life at 24 h was 480 min in series [7], 408 min in series [13] and 462 min in series [17]. Also, in series [8], the Tmax amounted to 4.8 min. In addition, the Drug uptake result in [10], in series [12] and in series [15] was “Active” in each case. The compound further registered a bioavailability in [16] of 3.4%. The Drug excretion entry in series [20] is “Metabolite_Detected”.

For `COc1cc2c(cc1OC)CN(CCc1ccc(-n3nnc(-c4cc(OC)c(OC)cc4NC(=O)c4cc(=O)c5ccccc5o4)n3)cc1)CC2`, the Drug uptake entry in series [21] is “Not Active”. Moreover, the Activity entry in [22] and in series [28] was “Non-Toxic” each time. Besides, the Cmax in series [23] amounted to 26.6 ng/mL. Besides, in series [24], the “inhibition (INH)” value was under 50%. The apparent permeability from apical to basolateral (Papp A→B) at 2 h in series [25] was found to be 0.002 ×10⁻⁶ cm/s. In series [26], this compound showed a bioavailability of 11.2%. Further, the Tmax in series [27] was 8 h.
